From ChEMBL document CHEMBL2396539, “Asymmetric synthesis of the four diastereoisomers of a novel non-steroidal farnesoid X receptor (FXR) agonist: role of the chirality on the biological activity” (Bioorg Med Chem, 2013)

Experiments:
Bile acid receptor = target: T1, Bile acid receptor (Homo sapiens, UniProt Q96RI1); experiment: Agonist activity at GST-tagged human FXR LBD assessed as recruitment of biotinylated SRC-1 peptide after 30 mins by AlphaScreen assay
T1 sequence (Q96RI1 whole entry): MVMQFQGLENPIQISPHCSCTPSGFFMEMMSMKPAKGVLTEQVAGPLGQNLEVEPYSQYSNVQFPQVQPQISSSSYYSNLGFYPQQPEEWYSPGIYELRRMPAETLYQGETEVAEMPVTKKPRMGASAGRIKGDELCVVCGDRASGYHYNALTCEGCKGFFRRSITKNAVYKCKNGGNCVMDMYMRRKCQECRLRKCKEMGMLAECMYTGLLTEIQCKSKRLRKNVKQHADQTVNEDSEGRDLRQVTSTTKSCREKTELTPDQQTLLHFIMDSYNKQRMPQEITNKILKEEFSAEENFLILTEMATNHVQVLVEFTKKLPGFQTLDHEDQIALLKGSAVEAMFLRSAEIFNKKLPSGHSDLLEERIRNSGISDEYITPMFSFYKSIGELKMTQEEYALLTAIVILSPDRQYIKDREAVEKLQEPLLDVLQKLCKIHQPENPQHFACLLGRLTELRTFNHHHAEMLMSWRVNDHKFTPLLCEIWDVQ
In short: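 Human FXR ligand-binding domain fused to GST was incubated with the ligand at increasing concentrations together with biotinylated SRC-1 peptide. Ligand-dependent recruitment of the coactivator peptide was read out by AlphaScreen. Where tested, compounds were single diastereoisomers or a mixture of syn- and anti-couples.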

[1] = target: T2, Bile acid receptor (Homo sapiens) (UniProt Q96RI1); experiment: Agonist activity at GST-tagged human FXR LBD assessed as recruitment of biotinylated SRC-1 peptide after 30 mins by AlphaScreen assay relative to CDCA
T2 sequence (whole entry): T1 sequence (Q96RI1 whole entry)

Compound | EC50 (Bile acid receptor) | Efficacy [1]
Cc1ccccc1-n1nc(C)c2c1NC(=O)[C@@H](C)S[C@@H]2c1ccc(Oc2ccccc2)cc1 | > 150 µM | 
Cc1ccccc1-n1ncc2c1NC(=O)[C@H](C)S[C@@H]2c1ccc(Oc2ccccc2)cc1 (racemic) | > 150 µM | 
Cc1ccccc1-n1nc(C)c2c1NC(=O)[C@H](C)S[C@H]2c1ccc(Oc2ccccc2)cc1 | > 150 µM | 
Cc1ccccc1-n1nc(C)c2c1NC(=O)[C@@H](C)S[C@H]2c1ccc(Oc2ccccc2)cc1 | > 150 µM | 
Cc1ccccc1-n1nc(C)c2c1NC(=O)CS[C@H]2c1ccc(Oc2ccccc2)cc1 (racemic) | 14 µM | 8%
CCc1nn(-c2ccccc2C)c2c1[C@@H](c1ccc(Oc3ccccc3)cc1)S[C@@H](C)C(=O)N2 (racemic) | 2 µM | 140%

The remaining lines, values ahead:

EC50 (Bile acid receptor) | Efficacy [1] | Compound
> 150 µM |  | CCC[C@@H]1S[C@H](c2ccc(Oc3ccccc3)cc2)c2c(C)nn(-c3ccccc3C)c2NC1=O (racemic)
1.4 µM |  | Cc1ccccc1-n1nc(C)c2c1NC(=O)[C@H](C)S[C@@H]2c1ccc(Oc2ccccc2)cc1 [listing 1 of 2 here]
3 µM | 35% | CCC1SC(c2ccc(Oc3ccccc3)cc2)c2c(C)nn(-c3ccccc3C)c2NC1=O (mixture of isomers)
 | 130% | Cc1ccccc1-n1nc(C)c2c1NC(=O)[C@H](C)S[C@@H]2c1ccc(Oc2ccccc2)cc1 [listing 2 of 2 here]
3 µM |  | Cc1ccccc1-n1nc(C)c2c1NC(=O)[C@H](C)S[C@@H]2c1ccc(Oc2ccccc2)cc1 (racemic) [listing 1 of 2 here]
 | 150% | Cc1ccccc1-n1nc(C)c2c1NC(=O)[C@H](C)S[C@@H]2c1ccc(Oc2ccccc2)cc1 (racemic) [listing 2 of 2 here]
